# Experimental data gathered from unrelated publications.
# Compare with care: the assays were run in different laboratories.
# Target: Activin receptor type-1-like (ACVRL1, Homo sapiens, UniProt P37023)
Compound,effect on,mode,technique,concentration,endpoint,value
COc1cc(Cl)c(C(=O)N[C@@H](CN[C@H]2CC[C@@H](N)CC2)Cc2ccc(C#N)cc2)cc1-c1ccc(CN[C@H](C)c2ccc(C)cc2)o1,enzyme activity,inhibitor,,1 µM,remaining activity,123%
O=C(Nc1cnn(-c2csc(C(=O)NC3COC3)c2)c1)Nc1ccccc1Cl,enzyme activity,inhibitor,,5 µM,remaining activity,107%
CCC(=O)N[C@@H]1CC[C@H](C(=O)N(C)c2ccc(-c3nc4ccccc4o3)cc2)C1,cell-free assay,,competition with immobilised ligand,1 µM,remaining binding,100%
Cc1cc(NC(=O)c2cccc3cc(-c4cccc5[nH]nc(N)c45)ccc23)ccc1F,enzyme activity,inhibitor,,0.1 µM,activity vs control,143%
CCCCN(CCCC)C(=O)CN1C[C@H](c2cc(OC)c3c(c2)OCO3)[C@@H](C(=O)O)[C@@H]1CC(C)(C)CCC,cell-free assay,,competition with immobilised ligand,1 µM,remaining binding,100%
C#Cc1cccc(Nc2ncnc3cc(OCCOC)c(OCCOC)cc23)c1,cell-free assay,,,0.5 µM,remaining signal,101%
Cc1ccc(C(=O)Nc2ccc(CN3CCN(C)CC3)c(C(F)(F)F)c2)cc1C#Cc1cnc2cccnn12,cell-free assay,,,23.5 nM,remaining signal,100%
Cc1sc(C(=O)NC2COC2)cc1-n1cc(NC(=O)Nc2c(F)cccc2Cl)cn1,enzyme activity,inhibitor,,10 µM,remaining activity,78.7%
N#Cc1ccc(Nc2ccc3[nH]c(=O)[nH]c3c2)c(Cl)c1,binding,,competition with immobilised ligand,1 µM,remaining binding,100%
O=C1Nc2ccc(Cl)cc2C1=Cc1cc(Cl)c(O)c(Cl)c1,cell-free assay,,,0.5 µM,remaining signal,96.4%
Cc1ccc(NC(=O)c2ccc(C)c(C(F)(F)F)c2)cc1C#Cc1nn(C2CCC(O)CC2)c2ncnc(N)c12 (stereo not drawn),cell-free assay,,,10 µM,remaining signal,71%
O=C1NC(=O)c2cc(Nc3ccc(F)cc3)c(Nc3ccc(F)cc3)cc21,cell-free assay,,,0.5 µM,remaining signal,95.9%
CC(C)(C)c1nc(-c2cccc(NS(=O)(=O)c3c(F)cccc3F)c2F)c(-c2ccnc(N)n2)s1,enzyme activity,inhibitor,radiometric,1 µM,remaining activity,75%
CNC(=O)c1cc(Oc2ccc(NC(=O)Nc3ccc(Cl)c(C(F)(F)F)c3)cc2)ccn1,cell-free assay,,,0.5 µM,remaining signal,104%
O=C(O)[C@@H]1[C@@H](Cn2nnc3ccccc3c2=O)CC[C@H]1C(=O)c1ccc(OCCC2CCOCC2)cc1,binding,,competition with immobilised ligand,1 µM,remaining binding,97%
